Assay [1] deals with T1, PMPMEase (Sus scrofa, UniProt Q29550).
T1 sequence (Q29550 19-566): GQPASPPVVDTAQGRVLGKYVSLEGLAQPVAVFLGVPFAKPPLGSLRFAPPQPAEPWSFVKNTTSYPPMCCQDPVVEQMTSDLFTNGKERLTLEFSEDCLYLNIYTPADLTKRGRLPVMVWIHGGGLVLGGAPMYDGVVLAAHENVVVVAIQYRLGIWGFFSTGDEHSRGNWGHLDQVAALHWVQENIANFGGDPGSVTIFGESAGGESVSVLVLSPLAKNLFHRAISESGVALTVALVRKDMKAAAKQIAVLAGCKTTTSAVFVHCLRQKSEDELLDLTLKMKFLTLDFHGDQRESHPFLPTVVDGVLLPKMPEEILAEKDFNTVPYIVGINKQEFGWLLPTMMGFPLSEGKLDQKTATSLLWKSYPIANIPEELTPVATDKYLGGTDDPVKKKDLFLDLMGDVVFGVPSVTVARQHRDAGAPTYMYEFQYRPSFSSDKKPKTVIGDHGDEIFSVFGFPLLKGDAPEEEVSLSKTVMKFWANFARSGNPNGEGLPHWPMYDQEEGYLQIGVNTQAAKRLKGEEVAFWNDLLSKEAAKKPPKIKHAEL
The assay can be described thus: PMPMEase enzyme assay with RD-PNB substrate. The class given is biochemical, porcine. The conditions noted are these: for decrease in PMPMEase inhibitory potency relative to AA: from IC50 values, AA as comparator.

For assay [2], the system named is Human neuroblastoma SH-SY5Y cells. The assay can be described thus: Cell viability, resazurin reduction. It counts as cell-based. The conditions noted are these: for degeneration of the cells: 10 μM (printed for AA), 72 h, Figure 4C.
Assay [3] deals with T2, PMPMEase (Homo sapiens, UniProt P23141).
T2 sequence (P23141 18-567): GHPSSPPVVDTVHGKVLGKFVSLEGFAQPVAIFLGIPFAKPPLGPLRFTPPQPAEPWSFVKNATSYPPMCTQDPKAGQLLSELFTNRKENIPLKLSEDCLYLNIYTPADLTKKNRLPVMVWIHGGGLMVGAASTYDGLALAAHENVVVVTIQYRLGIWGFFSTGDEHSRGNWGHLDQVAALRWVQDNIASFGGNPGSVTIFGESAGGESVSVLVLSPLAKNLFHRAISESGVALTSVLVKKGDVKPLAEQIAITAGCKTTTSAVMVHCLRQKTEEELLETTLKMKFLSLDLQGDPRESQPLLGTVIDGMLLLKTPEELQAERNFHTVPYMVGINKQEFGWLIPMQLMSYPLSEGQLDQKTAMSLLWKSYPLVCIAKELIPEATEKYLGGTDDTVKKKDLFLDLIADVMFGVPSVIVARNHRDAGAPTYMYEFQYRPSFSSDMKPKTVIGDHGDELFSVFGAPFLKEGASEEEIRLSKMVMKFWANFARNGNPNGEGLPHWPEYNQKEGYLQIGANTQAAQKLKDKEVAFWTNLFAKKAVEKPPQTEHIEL
Description: PMPMEase activity in lysates of FFA-treated SH-SY5Y cells. It counts as cell-based. The following applies: DMSO-induced degenerated cells, non-specific cytotoxic agent. An outline of the steps:
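SH-SY5Y cells were seeded in 24-well plates at 5 × 10^5 and exposed to fatty acids (0–200 μM) or DMSO for 24 h, then lysed in medium with Triton X-100. Lysate was incubated at 37 °C with RD-PNB in 100 mM Tris-HCl, pH 7.4. Reactions were stopped with methanol on ice and spun, and product was measured by RP-HPLC (UV 260 nm). Means ± S.E.M.; ANOVA with Dunnett's test.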

Setting [4] is: purified PMPMEase 5 μg, RD-PNB 1 mM, 37°C, pH 7.4.
Setting [5] is: purified PMPMEase 5 μg, RD-PNB 1 mM, 15 min pre-incubation, 37°C, pH 7.4.

Where two headings read alike, the source gives them in different places. Some results are limits rather than exact numbers.

As for `CCCCCCCC/C=C\CCCCCCCC(=O)O` [Oleic acid], on PMPMEase [1], the IC50 was determined as 53 µM and affinity was put at a Ki of 1.5 µM.
The compound `CCCCCCCCCCCC(=O)O` [Lauric acid] registered an inhibition constant (Ki) on PMPMEase [1] (setting [4]) of 6.5 µM. For the same compound, the IC50 against PMPMEase [1] (setting [5]) amounted to 230 µM.
Take `CCCCC[C@H](O)/C=C/[C@H]1C=CC(=O)[C@@H]1CCCCCCC(=O)O` [Prostaglandin A1]: on PMPMEase [1], the IC50 was over 1000 µM and the inhibitory constant (Ki) is over 28 µM.
At PMPMEase [1], `CCCCCCCCCCCCCCCC(=O)O` [Palmitic acid] yielded an IC50 of over 1000 µM and a Ki of over 28 µM.
With `CC/C=C\C/C=C\C/C=C\C/C=C\C/C=C\CCCC(=O)O` [Eicosapentaenoic acid], on PMPMEase [1], half-maximal inhibition (IC50) was put at 12 µM.
As to `CCCCCC/C=C\CCCCCCCC(=O)O` [Palmitoleic acid], on PMPMEase [1], the IC50 worked out at 37 µM and the Ki worked out at 1 µM.
On PMPMEase [1], `CC/C=C\C/C=C\C/C=C\C/C=C\C/C=C\C/C=C\CCC(=O)O` [Docosahexaenoic acid] gave an IC50 of 130 µM.
Turning to `CCCCC[C@H](O)/C=C/[C@H]1C=CC(=O)[C@@H]1C/C=C\CCCC(=O)O` [Prostaglandin A2], at PMPMEase [1], half-maximal inhibition (IC50) was put at 420 µM and the “decrease in PMPMEase inhibitory potency relative to AA” value is listed as “over 63 fold”.
At PMPMEase [1], `CCCCCCCCCCCCCCCCCCCC(=O)O` [Arachidic acid] displayed an IC50 of over 1000 µM and a Ki of over 28 µM. Moreover, in assay [2] (200 μM, 24 h exposure, listed as ARA), the “effect on cell viability (in words)” value is “no effect on cell viability”.
With `CCCCC[C@H](O)/C=C/[C@H]1[C@H](O)CC(=O)[C@@H]1C/C=C\CCCC(=O)O` [Prostaglandin E2], on PMPMEase [1], the IC50 is over 1000 µM and the “decrease in PMPMEase inhibitory potency relative to AA” value was over 150 fold. Besides, in assay [2], the “degeneration of the cells” value was 34 ± 4.0%.
Regarding `C[S+](C)[O-]` [DMSO, dimethylsulfoxide], the “loss of PMPMEase enzyme activity in degenerated cells” value on PMPMEase [3] is 49 ± 3%.
At PMPMEase [1], `CCCCCCCC(=O)O` [Octanoic acid] displayed an IC50 of over 1000 µM and a Ki of over 28 µM.
In the case of `CC/C=C\C/C=C\C/C=C\CCCCCCCC(=O)O` [Linolenic acid], on PMPMEase [1], the midpoint of inhibition, the IC50, lay at 22 µM.
In the case of `CCCCC[C@H](O)/C=C/[C@H]1[C@H](O)CC(=O)[C@@H]1CCCCCCC(=O)O` [Prostaglandin E1], the IC50 on PMPMEase [1] is over 1000 µM.
Turning to `CCCCCCCCCCCCCC(=O)O` [Myristic acid], on PMPMEase [1], the IC50 amounted to 100 µM and affinity was put at a Ki of 2.8 µM.
At PMPMEase [1], `CCCCCCCCCC(=O)O` [Decanoic acid] showed an IC50 of over 1000 µM and a Ki of over 28 µM.
Regarding `CCCCC/C=C\C/C=C\C/C=C\C/C=C\CCCC(=O)O` [Arachidonic acid], the IC50 against PMPMEase [1] amounted to 6.6 µM. Besides, in assay [2], the “degeneration of the cells” value is on record as 99 ± 0.1%.
For the compound `CCCCC[C@H](O)/C=C/[C@@H]1[C@@H](C/C=C\CCCC(=O)O)[C@@H](O)C[C@H]1O` [Prostaglandin F2α], at PMPMEase [1], the IC50 is over 1000 µM and the Ki is over 28 µM. Also, the “degeneration of the cells” value in assay [2] came out at 19 ± 5.6%.
At PMPMEase [1], `CCCCC/C=C\C/C=C\CCCCCCCC(=O)O` [Linoleic acid] had an IC50 of 64 µM and a Ki of 1.8 µM.
At PMPMEase [1] (setting [4]), `CCCCC[C@H](O)/C=C/[C@@H]1[C@@H](CCCCCCC(=O)O)[C@H](O)C[C@H]1O` [Prostaglandin F1β] registered a Ki of over 28 µM. Further, the IC50 on PMPMEase [1] (setting [5]) is over 1000 µM.
On PMPMEase [1], `CCCCCCCC/C=C\CCCCCCCCCCCC(=O)O` [Erucic acid] yielded an IC50 of over 1000 µM and a Ki of over 28 µM.
On to `CCCCCCCC/C=C/CCCCCCCC(=O)O` [Elaidic acid], for which, on PMPMEase [1], the IC50 was over 1000 µM and the Ki was over 28 µM.
Take `CCCC/C=C\CCCCCCCC(=O)O` [Myristoleic acid]: at PMPMEase [1], the IC50 was 63 µM and the Ki turned out to be 1.8 µM.
With `CCCCC[C@H](O)/C=C/C1=C(CCCCCCC(=O)O)C(=O)CC1` [Prostaglandin B1], half-maximal inhibition against PMPMEase [1] (IC50) was put at 580 µM.
In the case of `CCCCCCCCCCCCCCCCCC(=O)O` [Stearic acid], on PMPMEase [1], the IC50 is over 1000 µM and the Ki is over 28 µM.

Source of the values: PMC3313489 (European journal of lipid science and technology : EJLST, 2011).
